Experimental data reported in ChEMBL document CHEMBL1149661, “Synthesis, biological evaluation, and molecular modeling of 3,5-substituted-N1-phenyl-N4,N4-di-n-butylsulfanilamides as antikinetoplastid antimicrotubule agents” (Bioorg Med Chem, 2007).

What was measured:
[1] = Inhibition of Leishmania tarentolae tubulin assembly
Procedure, shortened: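 Purified Leishmania tarentolae tubulin, 1.5 mg/mL, polymerized with or without compound. Assembly read as the absorbance change at 351 nm after 20 min at 30 °C, compared with untreated controls. Assembly kinetics were also followed over time. IC50 is the mean ± SD of at least three independent experiments.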

Tubulin = Tubulin (Sus scrofa, UniProt P02554+P02550); test: Inhibition of porcine tubulin assembly; type: protein assay
Procedure, shortened: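 Purified porcine brain tubulin at a final 2 mg/mL (raised from 1.5 mg/mL to make control assembly more reproducible). Polymerization read as the absorbance change at 351 nm after 20 min at 30 °C relative to controls. IC50 is the mean ± SD of at least three independent experiments.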

Leishmania donovani = test: Growth inhibition against Leishmania donovani; type: functional, organism-based
[2] = system: Trypanosoma brucei brucei; test: Growth inhibition against Trypanosoma brucei brucei; type: functional, organism-based
[3] = Toxicity against monkey Vero cells; type: cell-based; conditions: Chlorocebus sabaeus (monkey)
Tubulin (Sus scrofa) = Tubulin (Sus scrofa) (UniProt P02554+P02550); test: Inhibition of porcine tubulin assembly at 100 uM; type: protein assay
Sequence of Tubulin (Sus scrofa) (P02550 whole entry, looked up): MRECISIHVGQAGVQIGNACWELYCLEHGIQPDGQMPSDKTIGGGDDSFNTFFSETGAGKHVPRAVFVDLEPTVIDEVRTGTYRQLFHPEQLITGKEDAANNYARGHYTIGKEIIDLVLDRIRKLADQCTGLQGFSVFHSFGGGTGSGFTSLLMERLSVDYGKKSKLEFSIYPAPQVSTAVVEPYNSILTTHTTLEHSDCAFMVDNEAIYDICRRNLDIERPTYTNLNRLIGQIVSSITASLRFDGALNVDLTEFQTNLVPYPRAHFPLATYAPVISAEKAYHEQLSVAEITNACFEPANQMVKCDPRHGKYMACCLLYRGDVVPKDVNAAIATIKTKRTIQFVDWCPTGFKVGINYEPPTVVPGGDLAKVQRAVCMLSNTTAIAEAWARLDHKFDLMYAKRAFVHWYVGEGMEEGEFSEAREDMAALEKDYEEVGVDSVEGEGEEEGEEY
Sequence of Tubulin (Sus scrofa) (P02554 whole entry, looked up): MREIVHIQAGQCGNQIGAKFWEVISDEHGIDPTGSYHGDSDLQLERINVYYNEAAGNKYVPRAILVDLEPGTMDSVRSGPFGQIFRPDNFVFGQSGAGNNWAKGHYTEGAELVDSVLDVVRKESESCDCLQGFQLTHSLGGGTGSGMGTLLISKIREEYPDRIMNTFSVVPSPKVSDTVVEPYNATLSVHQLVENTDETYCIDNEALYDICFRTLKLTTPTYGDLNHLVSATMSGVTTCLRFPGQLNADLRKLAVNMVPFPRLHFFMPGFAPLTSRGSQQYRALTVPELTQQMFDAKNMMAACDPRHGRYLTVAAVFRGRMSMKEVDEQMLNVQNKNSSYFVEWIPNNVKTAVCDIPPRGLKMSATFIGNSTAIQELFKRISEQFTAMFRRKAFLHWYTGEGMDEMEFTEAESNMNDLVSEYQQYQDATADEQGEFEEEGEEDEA
Procedure, shortened: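 Porcine brain tubulin at a final 2 mg/mL, assembled with compound at a single 100 μM. Inhibition taken from the absorbance change at 351 nm after 20 min at 30 °C, relative to controls without compound.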

Row | IC50 [1] [µM] | IC50 (Tubulin) [µM] | IC50 [2] [µM] | inhibition (Tubulin (Sus scrofa)) [%] | SMILES | IC50 (Leishmania donovani) [µM] | IC50 [3] [µM]
1 | > 100 | > 100 | 1.6 |  | CCCCN(CCCC)c1c(C(C)=O)cc(S(=O)(=O)Nc2ccccc2)cc1C(C)=O | 30 | 26
2 | > 100 |  | > 50 |  | CCCCN(CCCC)c1c(C(N)=O)cc(S(=O)(=O)Nc2ccccc2)cc1C(N)=O | > 50 | 
3 | > 100 |  | > 50 |  | CCCCN(CCCC)c1c(C(=O)O)cc(S(=O)(=O)Nc2ccccc2)cc1C(=O)O | > 50 | 
4 | > 100 |  | > 50 |  | CCCCN(CCCC)c1c(C(=O)OC)cc(S(=O)(=O)Nc2ccccc2)cc1C(=O)OC | > 50 | 

Continued, compound first:

Row | SMILES | IC50 [1] [µM] | IC50 (Tubulin) [µM] | IC50 [2] [µM] | inhibition (Tubulin (Sus scrofa)) [%] | IC50 (Leishmania donovani) [µM] | IC50 [3] [µM]
5 | CCCCN(CCCC)c1c(N)cc(S(=O)(=O)Nc2ccccc2)cc1N | > 100 | > 50 | 4 | 50 | 12 | 27
6 | COc1cc([C@@H]2c3cc4c(cc3[C@H](O)[C@H]3COC(=O)[C@H]23)OCO4)cc(OC)c1OC [PODOFILOX] |  |  |  |  |  | 0.016
7 | N=C(N)c1ccc(OCCCCCOc2ccc(C(=N)N)cc2)cc1 [PENTAMIDINE] |  |  |  |  | 2.3 | 
8 | CCCCN(CCCC)c1c([N+](=O)[O-])cc(S(=O)(=O)Nc2ccccc2)cc1[N+](=O)[O-] | 7.4 | > 40 | 0.18 |  | 2.3 | 9.7
9 | CCCCN(CCCC)c1c(Cl)cc(S(=O)(=O)Nc2ccccc2)cc1Cl | 9.1 | > 50 | 1.6 |  | 11 | 19
10 | Cc1ccc(C(=O)Nc2ccc(S(=O)(=O)O)c3cc(S(=O)(=O)O)cc(S(=O)(=O)O)c23)cc1NC(=O)c1cccc(NC(=O)Nc2cccc(C(=O)Nc3cc(C(=O)Nc4ccc(S(=O)(=O)O)c5cc(S(=O)(=O)O)cc(S(=O)(=O)O)c45)ccc3C)c2)c1 [SURAMIN] |  |  | 0.077 |  |  | 
11 | CCCCN(CCCC)c1c(C#N)cc(S(=O)(=O)Nc2ccccc2)cc1C#N | 6.6 | > 50 | 0.26 |  | 4.4 | 16
